Experimental data from ChEMBL document CHEMBL1126587, “Novel 6-alkoxypurine 2',3'-dideoxynucleosides as inhibitors of the cytopathic effect of the human immunodeficiency virus” (J Med Chem, 1993).

Assays:
[1] = substrate: Nc1ncnc2c1ncn2[C@H]1CC[C@@H](CO)O1; assay: Compound was tested for adenosine deaminase assay in calf intestine
Method in brief: (§1)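 Calf intestinal adenosine deaminase, dialyzed against deionized water to remove ammonium sulfate. Dealkoxylation/deamination followed spectrophotometrically at 25 °C, pH 6.8 (adenosine: Δε −5.85 mM⁻¹cm⁻¹ at 270 nm). Km from initial velocity analysis. Relative velocity compares 100 μM dideoxynucleoside against 100 μM adenosine.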

[2] = substrate: CCOc1ncnc2c1ncn2C1CCC(CO)O1; assay: (§2) Michaelis-Menten constant for adenosine deaminase assay in calf intestine; method in brief: as §1
[3] = substrate: COc1ncnc2c1ncn2C1CCC(CO)O1; assay: as §2; method in brief: as §1

B1: Adenosine deaminase (Bos taurus), P56658 (protein)
chain: MAQTPAFNKPKVELHVHLDGAIKPETILYYGRKRGIALPADTPEELQNIIGMDKPLSLPEFLAKFDYYMPAIAGCREAVKRIAYEFVEMKAKDGVVYVEVRYSPHLLANSKVEPIPWNQAEGDLTPDEVVSLVNQGLQEGERDFGVKVRSILCCMRHQPSWSSEVVELCKKYREQTVVAIDLAGDETIEGSSLFPGHVKAYAEAVKSGVHRTVHAGEVGSANVVKEAVDTLKTERLGHGYHTLEDATLYNRLRQENMHFEVCPWSSYLTGAWKPDTEHPVVRFKNDQVNYSLNTDDPLIFKSTLDTDYQMTKNEMGFTEEEFKRLNINAAKSSFLPEDEKKELLDLLYKAYGMPSPASAEQCL
Km [1]: 45 µM
Km [2]: 650 µM
Km [3]: 150 µM
